Compound activity deposited in PubChem by several laboratories.
Compounds with a hit are over-represented: about 1.3% of the library has one in this group of screens.
Smad3 inh – inhibitors of human Smad3 transcription factor binding. 88,000 tested, 0.29% active. P84022. inhibition, % at 25 µM. TR-FRET Smad3/Dy647-FoxH1 peptide binding, europium anti-His;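 active = compounds that reduce the energy-transfer binding signal between the protein and its labelled peptide by more than half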;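 also: 0% = Smad3 plus labelled peptide maximal FRET and 100% = peptide-only background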
Phagocytosis inh – inhibitors of macrophage phagocytosis | inhibition, % at 5 µM | J774A.1 macrophage IgG-bead phagocytosis, imaging | 110,000 tested, 0.07% active;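 active = inhibition above the mean of the plate negative controls plus 5 SD, cut at about 13% in these data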;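 also: phagocytic index as fraction of beads internalized from green versus red external bead signal; plate controls were DMSO negative control for no effect and cytochalasin-D positive control for full effect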
HIV Rev-RRE inh – disrupts HIV-1 Rev binding to RRE RNA. Rev peptide-RRE RNA binding, FRET. inhibition, % at 8 µM. 97,000 tested, 0.79% active;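 active = inhibition above the screen-wide mean plus 3 SD, cut at about 35% in these data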;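 also: 0% = median DMSO wells and 100% = median Neomycin B control wells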
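Probe or stimulus: fluorescein-Rev peptide as binding partner; assay system: Cy5-tagged RRE RNA duplex with fluorescein-tagged Rev peptide; timing: 5 min compound–RNA preincubation, then 15 min with peptide, 25 °C; medium: HEPES pH 7.5 buffer with KCl, MgCl2, NaCl and EDTA; signal: fluorescein-to-Cy5 FRET, 480 nm excitation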
CD11b adhes enh – enhancers of human CD11b/CD18 binding to fibrinogen. activation, % at 10 µM. 93,000 tested, 0.07% active. K562 CD11b/CD18 adhesion to fibrinogen, ATPlite luminescence;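 active = 10 µM primary screen giving 50% or more activity, confirmed by 40% or more on retest at that dose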
Target sequence (P05107 whole entry, looked up, other chains not shown): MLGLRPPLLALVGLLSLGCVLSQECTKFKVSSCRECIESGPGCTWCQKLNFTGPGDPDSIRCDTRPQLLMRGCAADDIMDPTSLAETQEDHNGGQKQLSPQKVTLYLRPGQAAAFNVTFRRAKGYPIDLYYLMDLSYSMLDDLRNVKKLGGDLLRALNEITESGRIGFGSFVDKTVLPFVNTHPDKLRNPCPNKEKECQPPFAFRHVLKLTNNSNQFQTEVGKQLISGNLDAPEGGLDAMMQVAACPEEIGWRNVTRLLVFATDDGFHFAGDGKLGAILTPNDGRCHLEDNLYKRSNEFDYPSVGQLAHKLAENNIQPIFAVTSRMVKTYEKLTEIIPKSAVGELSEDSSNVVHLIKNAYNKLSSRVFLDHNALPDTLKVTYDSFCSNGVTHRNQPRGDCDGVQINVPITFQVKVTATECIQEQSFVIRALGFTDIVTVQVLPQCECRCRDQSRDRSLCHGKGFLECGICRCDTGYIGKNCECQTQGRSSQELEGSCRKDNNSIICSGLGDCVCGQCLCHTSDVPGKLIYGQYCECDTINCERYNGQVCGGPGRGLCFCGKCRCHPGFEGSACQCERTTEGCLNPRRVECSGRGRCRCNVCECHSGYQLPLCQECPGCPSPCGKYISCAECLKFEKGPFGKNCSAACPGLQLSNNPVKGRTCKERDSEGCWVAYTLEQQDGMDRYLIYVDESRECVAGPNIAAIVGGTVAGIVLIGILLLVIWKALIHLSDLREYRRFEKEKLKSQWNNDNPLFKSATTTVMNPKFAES
EphB4 ephrin blk – blocks human EphB4 binding to ephrin-B2; AID 720; inhibition, % at 7 µM; 97,000 tested, 0.15% active; P54760; EphB4 LBD / TNYL-RAW-Alexa532 peptide, fluorescence polarization;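 active = inhibition above the screen-wide mean inhibition plus 3 SD, cut at about 15% in these data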;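 also: 0% = DMSO wells and 100% = excess unlabeled TNYL-RAW peptide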
CD11b adhes inh – CD11b/CD18-fibrinogen binding inhibition; P05107+P11215; K562 CD11b/CD18 adhesion to fibrinogen, ATPlite luminescence; Mn2+ added to activate the integrin; inhibition, % at 10 µM; 93,000 tested, 0.54% active; AID 1497;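 active = primary inhibition of 50% or more at 10 µM, then 40% or more on retest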
Active calls of the source: *; . = not tested or not shown; ! = repeats disagree; [ ] = remark or other dose.

SMILES	Smad3 inh	Phagocytosis inh	HIV Rev-RRE inh	CD11b adhes enh	EphB4 ephrin blk	CD11b adhes inh
CC1=CC2=C(OC1N(C)C)c1cccc3cccc(c13)C2=O (centres undefined)	16	10	48*	2	3	-10
COC(=O)c1c(-c2ccc(C)cc2)csc1NC(=O)Cc1ccc(OC)c(OC)c1	.	-3	5	-4	-1	54*
CC(C)CN1C(=O)c2ccc(C(=O)Nc3ccccn3)cc2C1=O	.	0	-1	-5	1	-11
CCOC(=O)c1c(NC(=O)C2C3C=CC(C3)C2C(=O)O)sc2c1CCC(C)C2 (centres undefined)	.	-4	.	.	.	.
COc1ccc(C=Nc2cccc3c(=O)[nH][nH]c(=O)c23)c2ccccc12	-7	1	9	16	1	-27
COCc1nnc(NC(=O)CC(C)C)s1	-3	.	1	.	8	.
COc1cccc(-c2cc(C(F)(F)F)nc(N3CCOCC3)n2)c1	5	.	18	4	-3	-5
CN(C)CCSCCO	1	.	.	.	.	.
Cc1ccc(-c2nc3ccc(NS(=O)(=O)c4ccccc4)cc3[nH]2)o1	11	143*	2	-4	1	-34
O=S(=O)(O)n1ccnc1 (tested in a mixture with another compound)	2	.	.	.	.	.
c1ccc(CNc2ncnc3ccccc23)cc1	-6	1	.	-4	.	66*
Cc1ccsc1C1Nc2ccccc2C(=O)N1O (centres undefined)	.	-2	.	.	.	.
CN(C)c1ccc(/C=C/C(O)=C2/C(=O)N(C)C3(C)CC2c2ccccc2O3)cc1 (centres undefined)	7	0	121*[fluorescence artefact?]	.	4	.
O=[N+]([O-])c1cc(Br)c(O)c(/C=N/Nc2nnnn2-c2cccc3ccccc23)c1	.	0	13	-8	9	88*
Cc1cn2c(nc(=O)c3cccnc32)s1	.	-2	.	.	.	.
Cc1cc(NC(=O)c2ccco2)ncc1NC(=O)CCc1ccccc1	-1	0	2	1	-4	-2
CC1CCCC(NC(=S)NC(=O)c2ccccc2Br)C1C (centres undefined)	.	-5	.	.	.	.
CCOC(=O)C(Cc1c[nH]c2ccccc12)NC(=O)c1ccco1 (centres undefined)	8	90*[artifact]	6	-2	0	4
Nc1ncnc2c1nc(-c1ccccc1)n2[C@H]1O[C@@H](CO)[C@H](O)[C@H]1O	14	.	.	.	.	.
O=C(O)CCCN1C(=O)/C(=C/c2ccc(-c3nc4ccccc4s3)o2)SC1=S	.	0	71*	41	-5	93*
CCOC(=O)C1=C(O)/C(=C/c2cc(OC)c(O)c(OC)c2)SC1=Nc1ccc(OC)cc1	.	-8	.	.	.	.
Cc1nnc(NC(=O)CSc2nccn2C)s1	-2	.	8	.	71*	.
O=C(CC(C(=O)N1CCc2ccccc21)n1ccnc1)N1CCc2ccccc2C1 (centres undefined)	16	1	60*	1	2	8
COc1ccc2nc(N3CCCC3)c(C#N)cc2c1	5	-1	47*	-2	7	-19
O=C(O)C(=Cc1ccc(-c2ccccc2)cc1)C(=O)O	8	.	.	.	.	.
SMILES	Smad3 inh	Phagocytosis inh	HIV Rev-RRE inh	CD11b adhes enh	EphB4 ephrin blk	CD11b adhes inh
COc1ccc(N(C)S(=O)(=O)c2cccc3cccnc23)c(OC)c1	7	2	3	54*	1	-2
C/C(O)=c1/ccc2cccc3nc(C)nc1c23	1	5	91*[fluorescence artefact?]	5	3	6
Cc1ccc(CO/N=C\Cc2snc(Sc3ncc(C(F)(F)F)cc3Cl)c2C#N)cc1	14	-2	60*	-2	1	-5
COc1ccc(NC(=O)C2CCCN2S(=O)(=O)c2cccc3cccnc23)c(OC)c1 (centres undefined)	2	0	1	0	-2	13
O=C(/C=C/c1ccncc1)c1ccc(NC(=O)c2ccccc2F)cc1	.	-4	.	.	.	.
CN1c2ccccc2C(O)=C(C(=S)Nc2ccc(Cl)cc2)S1(=O)=O	.	-1	5	-6	10	52*
Cc1ccc(OCCCCn2cnc3ccccc32)c(C)c1	-11	0	20	-9	-4	86*
CCOC(=O)C(C)Sc1nnc(NC(=O)c2ccc(C)c([N+](=O)[O-])c2)s1 (centres undefined)	.	-8	.	-5	.	66*
CCOC(=O)c1cc(C)n(Cc2cccc(OC)c2OC)c1C	-12	0	1	-3	-2	56*
CO[C@@H]1/C=C\O[C@@]2(C)Oc3c(C)c(O)c4c(c3C2=O)C(=N[C@H]2CC[C@H](O)O[C@@H]2C)C=C(NC(=O)/C(C)=C\C(=O)[C@@H]2C[C@H]2[C@@H](O)[C@H](C)[C@@H](O)[C@H](C)[C@H](OC(C)=O)[C@@H]1C)C4=O	9	.	.	.	.	.
c1ccc(CSc2ncccn2)cc1	2	-1	1	0	-5	-1
COc1cc2cc(/C=C/C(=O)c3ccco3)c(Cl)nc2cc1OC	-22	0	79*[fluorescence artefact?]	2	9	23
O=C(O)CCc1ccc(-c2cccs2)n1NC(=O)c1ccc(Cl)cc1Cl	-12	0	4	0	-1	-17
Cc1cccc(N2C(=O)c3cccc4c(N5CCCCC5)c([N+](=O)[O-])cc(c34)C2=O)c1C	.	-3	.	.	.	.
COc1ccc(CC[N@+]2(C)COc3cc4oc(=O)cc(C)c4cc3C2)cc1OC	17	.	.	.	.	.
CCNc1ccc(Br)cc(C(=O)/C=C/c2ccc(Cl)cc2)c1=O	.	2	.	.	.	.
CC(C)C(=O)c1cn(CC(=O)NCC2CCCO2)c2ccccc12 (centres undefined)	2	0	7	0	7	-14
COC(=O)c1ccc(O)c(Sc2cc(C(=O)OC)ccc2O)c1	-6	-1	2	-7	1	98*
O=C(N/N=C/c1ccc(-c2ccc(S(=O)(=O)Nc3ncccn3)cc2)o1)c1cc2ccccc2cc1O	.	-1	2	53*	1	-11
Cc1cc(N=Cc2c(CO)cnc(C)c2O)c(N=Cc2c(CO)cnc(C)c2O)cc1C.[Zn]	93*	.	.	.	.	.
O=C(O)CCCNc1cc(N2CCC3(CC2)OCCO3)c2noc3c2c1C(=O)c1ccccc1-3	98*[fluorescence artefact?]	.	122*[fluorescence artefact?]	.	2	.
C=CCNc1ncnc2c1[nH]c1ccc(Cl)cc12	2	-2	13	-5	-7	87*
C1=C(c2ccc(-c3ccccc3)cc2)Nc2ncnn2C1c1ccco1 (centres undefined)	2	-2	118*[fluorescence artefact?]	39	3	-7
COc1cc2nncc(SCc3ccc(Cl)c(Cl)c3)c2cc1OC	-16	.	.	.	.	.
Cc1ccc2nc(-c3ccccc3)cn2c1	4	.	-2	-7	-1	69*
O=C(Nc1nnc(-c2cccs2)o1)c1cccc(C(F)(F)F)c1	-9	0	7	1	3	72*
CCOc1ccc(C(CCc2ccccc2)NC(=O)c2ccccc2F)cc1OCC (centres undefined)	.	0	5	0	18*	6
C=CCn1c(NC(=O)c2ccccc2)c(C#N)c2nc3ccccc3nc21	67*	.	.	.	.	.
CCOc1ccc(N2CSC3=C(C#N)C(c4ccco4)CC(=O)N3C2)cc1 (centres undefined)	10	0	6	-10	-2	5
Nc1c(C(=O)c2ccccc2)sc2snc(SCC(=O)c3ccccc3)c12	.	.	78*	.	2	.
